Assay results published in ChEMBL document CHEMBL4152234, “Aminobenzothiazole derivatives stabilize the thermolabile p53 cancer mutant Y220C and show anticancer activity in p53-Y220C cell lines” (Eur J Med Chem, 2018).
Active and inactive are the calls of the source. No cut-off for these calls is given here.

Columns and labels:
[1] = test system: Cellular tumor antigen p53 (Homo sapiens), P04637 [Y220C]; assay: Activation of p53 Y220C mutant in human NUGC3 cells assessed as change in ATR mRNA level at 60 uM after 18 hrs by RT-PCR method relative to control; format: cell-based
Summary of the method: (§1)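 p53 signalling qPCR array covering 84 genes. Cells were exposed for 18 h, with 0.5% DMSO in both compound and control samples. Total RNA was extracted and purified. Fold-changes were calculated by ΔΔCt using β2-microglobulin (B2M) as the housekeeping gene. Two independent biological replicates were run per cell line.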

[2] = test system: Cellular tumor antigen p53 (Homo sapiens), P04637 [Y220C]; assay: Activation of p53 Y220C mutant in human NUGC3 cells assessed as change in MSH2 mRNA level at 60 uM after 18 hrs by RT-PCR method relative to control; format: cell-based
Summary of the method: (§2)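 p53 signalling qPCR array covering 84 p53 pathway genes. Cells were exposed for 18 h, and compound and control wells both held 0.5% DMSO. Total RNA was extracted and purified. Fold-changes were calculated by the ΔΔCt method against the untreated sample, with β2-microglobulin (B2M) as the housekeeping gene. Each cell line was run in two independent biological replicates.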

[3] = test system: Cellular tumor antigen p53 (Homo sapiens), P04637 [Y220C]; assay: Activation of p53 Y220C mutant in human NUGC3 cells assessed as change in BAX mRNA level at 60 uM after 18 hrs by RT-PCR method relative to control; format: cell-based; summary of the method: as §1
[4] = test system: Cellular tumor antigen p53 (Homo sapiens), P04637 [Y220C]; assay: Activation of p53 Y220C mutant in human NUGC3 cells assessed as change in EI24 mRNA level at 60 uM after 18 hrs by RT-PCR method relative to control; format: cell-based; summary of the method: as §1
[5] = test system: Cellular tumor antigen p53 (Homo sapiens), P04637 [Y220C]; assay: Activation of p53 Y220C mutant in human NUGC3 cells assessed as change in TP53 mRNA level at 60 uM after 18 hrs by RT-PCR method relative to control; format: cell-based; summary of the method: as §2
[6] = test system: Cellular tumor antigen p53 (Homo sapiens), P04637 [Y220C]; assay: Activation of p53 Y220C mutant in human NUGC3 cells assessed as change in EGFR mRNA level at 60 uM after 18 hrs by RT-PCR method relative to control; format: cell-based; summary of the method: as §1
[7] = test system: Cellular tumor antigen p53 (Homo sapiens), P04637 [Y220C]; assay: Activation of p53 Y220C mutant in human NUGC3 cells assessed as change in CDC25C mRNA level at 60 uM after 18 hrs by RT-PCR method relative to control; format: cell-based; summary of the method: as §1
[8] = test system: Cellular tumor antigen p53 (Homo sapiens), P04637 [Y220C]; assay: Activation of p53 Y220C mutant in human NUGC3 cells assessed as change in PPM1D mRNA level at 60 uM after 18 hrs by RT-PCR method relative to control; format: cell-based; summary of the method: as §2
[9] = test system: Cellular tumor antigen p53 (Homo sapiens), P04637 [Y220C]; assay: Activation of p53 Y220C mutant in human NUGC3 cells assessed as change in PCNA mRNA level at 60 uM after 18 hrs by RT-PCR method relative to control; format: cell-based; summary of the method: as §2
[10] = test system: Cellular tumor antigen p53 (Homo sapiens), P04637 [Y220C]; assay: Activation of p53 Y220C mutant in human NUGC3 cells assessed as change in DNMT1 mRNA level at 60 uM after 18 hrs by RT-PCR method relative to control; format: cell-based; summary of the method: as §1
[11] = test system: Cellular tumor antigen p53 (Homo sapiens), P04637 [Y220C]; assay: Activation of p53 Y220C mutant in human NUGC3 cells assessed as change in TADA3 mRNA level at 60 uM after 18 hrs by RT-PCR method relative to control; format: cell-based; summary of the method: as §2
[12] = test system: Cellular tumor antigen p53 (Homo sapiens), P04637 [Y220C]; assay: Activation of p53 Y220C mutant in human NUGC3 cells assessed as change in TP53BP2 mRNA level at 60 uM after 18 hrs by RT-PCR method relative to control; format: cell-based; summary of the method: as §2
[13] = test system: Cellular tumor antigen p53 (Homo sapiens), P04637 [Y220C]; assay: Activation of p53 Y220C mutant in human NUGC3 cells assessed as change in BIRC5 mRNA level at 60 uM after 18 hrs by RT-PCR method relative to control; format: cell-based; summary of the method: as §1
[14] = test system: Cellular tumor antigen p53 (Homo sapiens), P04637 [Y220C]; assay: Activation of p53 Y220C mutant in human NUGC3 cells assessed as change in TP63 mRNA level at 60 uM after 18 hrs by RT-PCR method relative to control; format: cell-based; summary of the method: as §2
[15] = test system: Cellular tumor antigen p53 (Homo sapiens), P04637 [Y220C]; assay: Activation of p53 Y220C mutant in human NUGC3 cells assessed as change in KRAS mRNA level at 60 uM after 18 hrs by RT-PCR method relative to control; format: cell-based; summary of the method: as §2
[16] = target: T1, Cellular tumor antigen p53 (Homo sapiens, UniProt P04637); assay: Activation of p53 in human NUGC4 cells assessed as change in CHEK2 mRNA level at 60 uM after 18 hrs by RT-PCR method relative to control; format: cell-based; conditions: read-out: FC
Summary of the method: (§3)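 p53 signaling qPCR array of 84 p53-pathway genes. Cells were treated in 6-well plates for 18 h with 0.5% DMSO in compound and control samples. Total RNA was extracted and fold-changes were obtained by the ΔΔCt method against untreated control, with β2-microglobulin (B2M) as housekeeping gene. Two independent biological replicates per cell line.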

[17] = target: T1, Cellular tumor antigen p53; assay: Activation of p53 in human NUGC4 cells assessed as change in MSH2 mRNA level at 60 uM after 18 hrs by RT-PCR method relative to control; format: cell-based; conditions: read-out: FC; summary of the method: as §3
[18] = target: T1, Cellular tumor antigen p53; assay: Activation of p53 in human NUGC4 cells assessed as change in CDKN2A mRNA level at 60 uM after 18 hrs by RT-PCR method relative to control; format: cell-based; conditions: read-out: FC; summary of the method: as §3
[19] = target: T1, Cellular tumor antigen p53; assay: Activation of p53 in human NUGC4 cells assessed as change in FAS mRNA level at 60 uM after 18 hrs by RT-PCR method relative to control; format: cell-based; conditions: read-out: FC; summary of the method: as §3
[20] = target: T1, Cellular tumor antigen p53; assay: Activation of p53 in human NUGC4 cells assessed as change in MYC mRNA level at 60 uM after 18 hrs by RT-PCR method relative to control; format: cell-based; conditions: read-out: FC; summary of the method: as §3
[21] = target: T1, Cellular tumor antigen p53; assay: Activation of p53 in human NUGC4 cells assessed as change in RB1 mRNA level at 60 uM after 18 hrs by RT-PCR method relative to control; format: cell-based; conditions: read-out: FC
[22] = target: T1, Cellular tumor antigen p53; assay: Activation of p53 in human NUGC4 cells assessed as change in S1AH1 mRNA level at 60 uM after 18 hrs by RT-PCR method relative to control; format: cell-based; conditions: read-out: FC
[23] = target: T1, Cellular tumor antigen p53; assay: Activation of p53 in human NUGC4 cells assessed as change in RELA mRNA level at 60 uM after 18 hrs by RT-PCR method relative to control; format: cell-based; conditions: read-out: FC
[24] = target: T1, Cellular tumor antigen p53; assay: Activation of p53 in human NUGC4 cells assessed as change in BIRC5 mRNA level at 60 uM after 18 hrs by RT-PCR method relative to control; format: cell-based; conditions: read-out: FC; summary of the method: as §2
[25] = target: T1, Cellular tumor antigen p53; assay: Activation of p53 in human NUGC4 cells assessed as change in FADD mRNA level at 60 uM after 18 hrs by RT-PCR method relative to control; format: cell-based; conditions: read-out: FC; summary of the method: as §3
[26] = target: T1, Cellular tumor antigen p53; assay: Activation of p53 in human NUGC4 cells assessed as change in MCL1 mRNA level at 60 uM after 18 hrs by RT-PCR method relative to control; format: cell-based; conditions: read-out: FC; summary of the method: as §3
[27] = target: T1, Cellular tumor antigen p53; assay: Activation of p53 in human NUGC4 cells assessed as change in NF1 mRNA level at 60 uM after 18 hrs by RT-PCR method relative to control; format: cell-based; conditions: read-out: FC; summary of the method: as §3
[28] = target: T1, Cellular tumor antigen p53; assay: Activation of p53 in human NUGC4 cells assessed as change in CDK4 mRNA level at 60 uM after 18 hrs by RT-PCR method relative to control; format: cell-based; conditions: read-out: FC; summary of the method: as §3
Huh-7 = assay: Upregulation of p21 mRNA level in p53 Y220C mutant knockout human HuH7 cells at 30 uM after 18 hrs by RT-PCR method; format: functional, cell-based

`CCNC(=O)c1c(O)c(I)c(-n2cccc2)c2sc(N(CC)CC)nc12` showed a fold change (FC) [1] of 1, a fold change (FC) [2] of 5.3 and a fold change (FC) [3] of 1.1. The fold change (FC) [4] was 0.8, the fold change (FC) [5] was 0.7 and the fold change (FC) [6] was 1. For the same compound, the fold change (FC) [7] was 0.7, the fold change (FC) [8] was 0.9 and the fold change (FC) [9] was 0.8. For the same compound, the fold change (FC) [10] was 1.2, the fold change (FC) [11] was 0.8 and the fold change (FC) [12] was 1.8. The fold change (FC) [13] was 0.6, the fold change (FC) [14] was 1.5 and the fold change (FC) [15] was 1.2. It also gave a fold induction at 60 µM [16] of 0.7, a fold induction at 60 µM [17] of 0.7 and a fold induction at 60 µM [18] of 0.5 to 1. It also gave a fold induction at 60 µM [19] of 1, a fold induction at 60 µM [20] of 0.7 and a fold induction at 60 µM [21] of 0.8. For the same compound, the fold induction at 60 µM [22] was 1.2, the fold induction at 60 µM [23] was 0.8 and the fold induction at 60 µM [24] was 0.6. It also gave a fold induction at 60 µM [25] of 0.9, a fold induction at 60 µM [26] of 0.8 and a fold induction at 60 µM [27] of 0.8. For the same compound, the fold induction at 60 µM [28] was 0.8 and the Activity (Huh-7) was “inactive”.
